From ChEMBL document CHEMBL1126023, “Synthesis, antinociceptive activity, and opioid receptor profiles of substituted trans-3-(decahydro- and octahydro-4a-isoquinolinyl)phenols” (J Med Chem, 1992)

How the values were obtained:
Mus musculus = assay: Effective dose for the inhibition of acetylcholine induced mouse abdominal contriction was determined in vivo; assay type: functional; conditions: Abdomen
Summary of the method: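 Mouse abdominal constriction induced by acetylcholine. Compounds given sc in saline vehicle. ED50 reported in mg/kg sc, with 95% confidence limits, or both values where only two determinations were made.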

Oryctolagus cuniculus [1] = organism: Oryctolagus cuniculus; assay: In vitro antagonist affinity constant was measured on rabbit vas deferens; assay type: functional
[2] = biological target: Opioid receptors; mu/kappa/delta; assay: (§1) In vitro inhibitory activity against opioid receptor in Guinea pig ileum; assay type: tissue-based, Cavia porcellus
[3] = biological target: Mu-type opioid receptor (Cavia porcellus) (UniProt P97266); assay: Dose ratio IC50 after beta-FNA (10e-6 M) 30 min pretreatment on guinea pig ileum and IC50 before beta-FNA treatment against opioid receptor mu in guinea pig ileum; assay type: tissue-based
Mu-type opioid receptor (Cavia porcellus), sequence (P97266 whole entry): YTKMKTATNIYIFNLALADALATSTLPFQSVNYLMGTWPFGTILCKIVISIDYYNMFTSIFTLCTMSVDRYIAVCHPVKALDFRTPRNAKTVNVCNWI

Oryctolagus cuniculus [4] = organism: Oryctolagus cuniculus; assay: In vitro antagonist affinity constant was measured on rabbit vas deferens AT 10e-6 M concentration; assay type: functional
[5] = as §1; assay type: functional, tissue-based

Structure (SMILES)	ED50 (Mus musculus) [mg/kg]	pKB (Oryctolagus cuniculus [1])	IC50 [2] [nM]	Dose ratio [3]	inhibition at 1 µM (Oryctolagus cuniculus [4]) [%]	IC50 [5] [nM]	IC50 (Oryctolagus cuniculus [1]) [nM]
O=C1CCC2(c3cccc(O)c3)CCN(CC3CC3)C[C@@H]2C1 (some centres not stated)	> 10	–	–	–	–	–	–
Oc1cccc(C23CC[C@H](O)C[C@H]2CN(CC2CCC2)CC3)c1 (some centres not stated)	> 10	–	–	–	–	–	–
C=C1CCC2(c3cccc(O)c3)CCN(CC3CC3)C[C@@H]2C1 (some centres not stated)	1.3	5.8	–	–	–	–	–
Oc1cccc(C23CCCC[C@H]2CN(CC2CC2)CC3)c1 (some centres not stated)	1.09	–	150	2.8	24	–	–
O=C1CC[C@H]2CN(CC3CC3)CCC2(c2cccc(O)c2)C1 (some centres not stated)	1.6	6.1	120	1.4	–	–	–
Oc1cccc(C23C=C[C@H](O)C[C@H]2CN(CC2CC2)CC3)c1 (some centres not stated)	> 10	5.6	–	–	–	–	–
C=C1CCC2(c3cccc(O)c3)CCN(CC3CCC3)C[C@@H]2C1 (some centres not stated)	1.06	5.3	–	–	–	–	–
Oc1cccc(C23CC=CC[C@H]2CN(CC2CC2)CC3)c1 (some centres not stated)	0.53	–	90	2.3	–	–	–
C=C1CC[C@H]2CN(C)CCC2(c2cccc(O)c2)C1 (some centres not stated)	0.18	5.9	60	22	–	–	–
CN1CCC2(c3cccc(O)c3)CC=CC[C@H]2C1 (some centres not stated)	0.5	5.4	130	> 30	–	–	–
CC[C@@]12CCN(CC3CC3)C(C(=O)c3ccc(O)cc31)[C@@H]2C [ETHYLKETOCYCLAZOCINE]	0.08	–	–	–	–	0.5	–
C=C1C[C@@H](C)[C@H]2CN(CC3CC3)CCC2(c2cccc(O)c2)C1 (some centres not stated)	0.05	–	–	–	–	–	28000
C=C1C[C@H](C)[C@H]2CN(CC3CC3)CCC2(c2cccc(O)c2)C1 (some centres not stated)	3.3	4.8	–	–	–	–	–
CN1CC[C@]23c4c5ccc(O)c4O[C@H]2[C@@H](O)C=C[C@H]3[C@H]1C5 [MORPHINE]	0.47	–	–	–	–	–	–
C=C1CC[C@H]2CN(CC3CCC3)CCC2(c2cccc(O)c2)C1 (some centres not stated)	0.23	5.3	–	–	–	–	–
C=C1CC[C@H]2CN(CC3CC3)CCC2(c2cccc(O)c2)C1 (some centres not stated)	0.17	6.3	15	1.7	–	–	–
Oc1cccc(C23CC=CC[C@H]2CN(CC2CCC2)CC3)c1 (some centres not stated)	0.39	5.7	60	14.7	–	–	–
C=CCN1CCC2(c3cccc(O)c3)CC(=C)CC[C@H]2C1 (some centres not stated)	0.55	5.5	140	3.3	–	–	–
O=C1CCC2(c3cccc(O)c3)CCN(CC3CCC3)C[C@@H]2C1 (some centres not stated)	> 10	–	–	–	–	–	–
C=CCN1CCC2(c3cccc(O)c3)CC=CC[C@H]2C1 (some centres not stated)	1.91	5.6	–	–	–	–	–
Oc1cccc(C23CC[C@H](O)C[C@H]2CN(CC2CC2)CC3)c1 (some centres not stated)	> 10	–	–	–	–	–	–
